Entries after “also recorded” stand apart in the source; their conditions may differ.
Tests used:
7 dpf zebrafish larvae = assay: zebrafish strobe light response; assay type: in vivo, Danio rerio; settings: for switch of strobe light response from freezing to escape behavior (in words): dose curves, freezing index, 7 dpf larvae, 1 hr incubation
Procedure, shortened: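 7 dpf larvae (EkkWill; TuAB sigmar1 frameshift mutants vs WT siblings) raised in 10 mM HEPES-E3 at 28 °C, 10 per well. Compound added at 1:100 from stock, 1 hr at 28 °C in ambient light; genetic tests included 10 μM scopolamine. Infrared video across alternating 1-min dark/strobe periods. Freezing index = third-quartile motion, strobe minus dark. 12 wells/dose; switching concentration taken from the dose-curve zero intercept.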

sigma-1 receptor = sigma-1 receptor (Cavia porcellus, UniProt Q60492); assay: sigma-1 radioligand competition binding assay; design: species or system rodent
Sequence of sigma-1 receptor (Q60492 whole entry): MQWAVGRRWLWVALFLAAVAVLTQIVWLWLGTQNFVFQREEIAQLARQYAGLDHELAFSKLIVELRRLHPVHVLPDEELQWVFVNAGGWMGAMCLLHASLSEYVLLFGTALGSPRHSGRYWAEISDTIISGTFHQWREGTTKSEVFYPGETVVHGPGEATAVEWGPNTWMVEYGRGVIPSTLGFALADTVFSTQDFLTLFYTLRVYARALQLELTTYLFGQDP

| SMILES | switch of strobe light response from freezing to escape behavior (in words) (7 dpf zebrafish larvae) | further results |
| --- | --- | --- |
| COC(=O)[C@H]1[C@@H](OC(=O)c2ccccc2)C[C@@H]2CC[C@H]1N2C [cocaine] | did not cause strobe-induced |  |
| CN1CCC[C@H]1c1cccnc1 [nicotine] | did not cause strobe-induced |  |
| CC(N)Cc1ccccc1 (centres unmarked) [amphetamine] | did not cause strobe-induced |  |
| Cc1cccc(NC(=O)CCN2CCNCC2)c1 [Compound 27, 3-(piperazin-1-yl)-N-(m-tolyl)propanamide] | no effect; also recorded: ineffective at modulating behavior | sigma-1 binding (in words) (sigma-1 receptor): lost its binding potency at sigma-1 |
| COC(=O)C(c1ccccc1)C1CCCCN1 (centres unmarked) [methylphenidate] | did not cause strobe-induced |  |
| COc1ccccc1N1CCN(CC(O)COc2cccc3ccccc23)CC1 (centres unmarked) [naftopidil] |  | switch from freezing to escape at 5 μM (7 dpf zebrafish larvae; 5 μM): just barely switched the zebrafish response from freezing to escape; immobilization of larvae at 10 μM (7 dpf zebrafish larvae; 10 μM, presumably due to toxicity): completely immobilized the larvae |

From PMC4912403 (Nature chemical biology, 2016)
